Peptide text beside a SMILES is read from it. * marks the point of attachment. Cbz = O=C(OCc1ccccc1)*
How the values were obtained:
[1] = molecular target: CDK12 (Homo sapiens, UniProt Q9NYV4); test: Western blot of CDK12 in PCa cell lines; type: cell-based; details: 22Rv1, MG132 pre-treatment 2 hours, then BSJ-5-63
In short: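 Equal protein amounts separated by SDS-PAGE and transferred to PVDF. Primary antibodies in 5% BSA/TBST overnight at 4°C; secondary antibody 1 h at room temperature. Blots shown are representative of three independent experiments.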

[2] = test system: PCa cells; test: Colony formation assay; type: cell-based, human; details: cell viability and colony formation assays
In short: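 Seeding was 30,000 cells/well for 22Rv1 (six-well plates), with overnight attachment before treatment. Colonies grown 14 days at 37°C, 5% CO2, with weekly medium change. Stained with 0.1% crystal violet and quantified by image analysis. Three independent experiments.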

[3] = test system: DU145 xenografts; test: In vivo DU145 xenograft model; set-up: species or system male SCID mice; details: BSJ-5-63 25 mg/kg ip; olaparib 50 mg/kg p.o.
In short: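 DU145 xenografts were set up subcutaneously with Matrigel in the right flank. At ~150 mm3, mice were randomised into four groups (n = 5): vehicle p.o., PARP inhibitor 50 mg/kg p.o., test compound 25 mg/kg ip, or sequential combination. Dosing volume 0.1 ml/10 g. Body weight recorded daily. Study ended after 3–4 weeks or at 2 cm tumour length.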

[4] = test system: CDK12-KO 22Rv1 xenografts; test: In vivo CDK12-KO 22Rv1 xenograft model; set-up: species or system male SCID mice; details: olaparib 50 mg/kg, p.o., daily
In short: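 CDK12-KO (two sgRNAs) and AAVS1-control 22Rv1 cells made by lentiviral spin infection of Cas9-expressing cells (blasticidin 20 μg/ml). Implanted subcutaneously (5 × 10^6 with Matrigel). At ~150 mm3, each line randomised to vehicle p.o. or PARP inhibitor 50 mg/kg p.o. daily for 3 weeks (or until 2 cm tumour length). Tumours excised and weighed.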

[5] = test system: 22Rv1 xenografts; test: In vivo 22Rv1 xenograft model; set-up: species or system male SCID mice; details: BSJ-5-63 25 mg/kg ip; olaparib 50 mg/kg p.o.
In short: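 22Rv1 cells (5 × 10^6 in 50 μl plus 50 μl Matrigel) injected subcutaneously into the right flank; n = 5/group, randomised at ~150 mm3. Volume = length × width² × 0.5. Monotherapy: 50 mg/kg ip daily or 1 day on/2 days off for 12 days; vehicle 5% DMSO/15% Solutol HS-15/80% saline. Sequential arms: test compound 25 mg/kg ip and PARP inhibitor 50 mg/kg p.o. Tumours weighed; H&E and cleaved caspase-3 IHC performed.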

[6] = test system: BID-PC4 PDX; test: In vivo BID-PC4 PDX model; set-up: species or system male SCID mice; details: BSJ-5-63 25 mg/kg ip; olaparib 50 mg/kg p.o.
In short: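 Tumour bits in 50 μl PBS plus 50 μl Matrigel implanted subcutaneously (right flank) into intact male SCID mice. At ~150 mm3, randomised into four groups (n = 5): vehicle (5% DMSO/15% Solutol HS-15/80% saline) p.o., PARP inhibitor 50 mg/kg p.o., test compound 25 mg/kg ip, or sequential combination. Body weight recorded daily. Run for 3 weeks or until 2 cm tumour length; tumours excised and weighed.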

[7] = In vitro mouse liver microsomal stability assay; type: in vitro ADME; details: liver microsomes
In short: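 Mouse liver microsomes (0.5 mg/ml) incubated with 1 μM test compound at 37°C with NADPH cofactor (1 mM).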

CDK12, sequence (Q9NYV4 whole entry): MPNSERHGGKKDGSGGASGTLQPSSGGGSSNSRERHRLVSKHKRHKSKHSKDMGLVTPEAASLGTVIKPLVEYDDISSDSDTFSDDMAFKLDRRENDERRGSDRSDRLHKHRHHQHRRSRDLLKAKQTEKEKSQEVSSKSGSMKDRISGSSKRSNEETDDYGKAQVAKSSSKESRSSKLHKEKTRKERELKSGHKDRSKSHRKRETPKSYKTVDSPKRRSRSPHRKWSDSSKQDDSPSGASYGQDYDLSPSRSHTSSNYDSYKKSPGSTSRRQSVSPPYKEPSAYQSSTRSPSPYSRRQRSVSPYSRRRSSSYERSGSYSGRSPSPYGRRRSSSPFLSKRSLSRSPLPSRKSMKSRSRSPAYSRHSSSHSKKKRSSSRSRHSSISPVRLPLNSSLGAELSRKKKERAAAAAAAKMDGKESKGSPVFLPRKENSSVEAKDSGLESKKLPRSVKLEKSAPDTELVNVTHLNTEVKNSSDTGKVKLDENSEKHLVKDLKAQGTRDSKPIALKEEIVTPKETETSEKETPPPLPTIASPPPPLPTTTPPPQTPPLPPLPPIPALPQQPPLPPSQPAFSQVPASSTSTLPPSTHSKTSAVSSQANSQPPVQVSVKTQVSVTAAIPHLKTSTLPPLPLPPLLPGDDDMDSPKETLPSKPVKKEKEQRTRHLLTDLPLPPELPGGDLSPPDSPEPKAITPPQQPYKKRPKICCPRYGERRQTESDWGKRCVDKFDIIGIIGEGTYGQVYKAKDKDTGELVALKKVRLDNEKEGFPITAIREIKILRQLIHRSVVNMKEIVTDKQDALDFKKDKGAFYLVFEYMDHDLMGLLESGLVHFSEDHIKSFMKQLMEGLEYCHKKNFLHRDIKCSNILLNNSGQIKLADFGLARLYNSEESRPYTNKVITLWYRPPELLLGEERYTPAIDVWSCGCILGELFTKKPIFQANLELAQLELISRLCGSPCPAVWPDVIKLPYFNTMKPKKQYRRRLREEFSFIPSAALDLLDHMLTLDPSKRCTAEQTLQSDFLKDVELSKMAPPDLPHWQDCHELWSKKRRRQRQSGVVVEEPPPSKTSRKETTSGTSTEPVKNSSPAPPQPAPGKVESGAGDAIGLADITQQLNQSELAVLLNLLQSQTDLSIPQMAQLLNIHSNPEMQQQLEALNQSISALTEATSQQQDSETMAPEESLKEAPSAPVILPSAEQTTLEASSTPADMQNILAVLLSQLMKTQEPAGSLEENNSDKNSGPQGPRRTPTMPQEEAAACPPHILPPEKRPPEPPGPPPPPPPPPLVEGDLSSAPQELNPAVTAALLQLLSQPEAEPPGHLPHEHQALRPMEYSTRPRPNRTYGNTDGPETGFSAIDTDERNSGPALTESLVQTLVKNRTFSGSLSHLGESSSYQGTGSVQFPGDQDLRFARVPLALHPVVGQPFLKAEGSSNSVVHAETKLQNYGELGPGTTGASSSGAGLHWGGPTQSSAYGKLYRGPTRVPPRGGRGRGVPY
CDK12, sequence (O75909 whole entry partner): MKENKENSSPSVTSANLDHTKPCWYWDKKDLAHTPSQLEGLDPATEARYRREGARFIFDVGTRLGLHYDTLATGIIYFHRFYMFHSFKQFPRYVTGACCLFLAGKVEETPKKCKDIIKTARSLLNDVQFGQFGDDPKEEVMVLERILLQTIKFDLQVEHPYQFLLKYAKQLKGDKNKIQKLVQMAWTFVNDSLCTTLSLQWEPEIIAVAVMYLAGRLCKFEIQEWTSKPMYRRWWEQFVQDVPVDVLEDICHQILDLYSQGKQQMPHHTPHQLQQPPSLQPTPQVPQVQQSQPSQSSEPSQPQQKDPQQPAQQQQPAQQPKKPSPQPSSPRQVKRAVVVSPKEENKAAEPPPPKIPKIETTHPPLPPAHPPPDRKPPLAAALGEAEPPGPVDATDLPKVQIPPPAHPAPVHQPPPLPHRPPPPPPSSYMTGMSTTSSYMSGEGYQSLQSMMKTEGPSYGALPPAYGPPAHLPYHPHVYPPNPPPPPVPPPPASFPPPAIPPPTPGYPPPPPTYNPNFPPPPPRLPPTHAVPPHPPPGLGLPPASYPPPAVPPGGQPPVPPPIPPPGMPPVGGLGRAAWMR

## CC(C)C[C@@H](C=O)NC(=O)[C@H](CC(C)C)NC(=O)[C@H](CC(C)C)NC(=O)OCc1ccccc1 [MG132] (Cbz-Leu-Leu-Leu-aldehyde)
[1]
  BSJ-5-63–induced degradation of CDK12/7/9 after pretreatment with the proteasome inhibitor: rescued

## O=C(c1cc(Cc2n[nH]c(=O)c3ccccc23)ccc1F)N1CCN(C(=O)C2CC2)CC1 [Olaparib]
[2]
  sensitivity of CDK12-KO 22Rv1 cells compared with AAVS1 control: significantly enhanced sensitivity
[3]
  DU145 tumor growth, monotherapy: only partial inhibition of tumor growth
[4]; 3 weeks
  tumor growth of CDK12-KO 22Rv1 xenografts: marked sensitivity
[4]; day 21
  tumor weight of CDK12-KO 22Rv1 xenografts: reduction in tumor weight
[5]
  22Rv1 tumor growth, monotherapy: partial inhibition
  number of apoptotic cells in 22Rv1 tumors, monotherapy: notably increased
[6]
  BID-PC4 PDX tumor growth, monotherapy: insensitive

## CCN(CC)CCNC(=O)c1c(C)[nH]c(/C=C2\C(=O)Nc3ccc(F)cc32)c1C [Sunitinib]
[7]
  half-life at 1 μM: 10 min
  microsomal CLint at 1 μM: 69 µL/min/mg
